Our source for the fold change (FC) and Ki values is ChEMBL document CHEMBL4033639, “Synthesis, biochemical evaluation, and molecular modeling studies of aryl and arylalkyl di-n-butyl phosphates, effective butyrylcholinesterase inhibitors” (Bioorg Med Chem, 2017).

As usually defined, the Ki is the dissociation constant of the complex between target and ligand, obtained from inhibition or displacement. Read a low Ki as tighter binding.

Sequence of Acetylcholinesterase (Electrophorus electricus) (O42275 24-633 limits assumed): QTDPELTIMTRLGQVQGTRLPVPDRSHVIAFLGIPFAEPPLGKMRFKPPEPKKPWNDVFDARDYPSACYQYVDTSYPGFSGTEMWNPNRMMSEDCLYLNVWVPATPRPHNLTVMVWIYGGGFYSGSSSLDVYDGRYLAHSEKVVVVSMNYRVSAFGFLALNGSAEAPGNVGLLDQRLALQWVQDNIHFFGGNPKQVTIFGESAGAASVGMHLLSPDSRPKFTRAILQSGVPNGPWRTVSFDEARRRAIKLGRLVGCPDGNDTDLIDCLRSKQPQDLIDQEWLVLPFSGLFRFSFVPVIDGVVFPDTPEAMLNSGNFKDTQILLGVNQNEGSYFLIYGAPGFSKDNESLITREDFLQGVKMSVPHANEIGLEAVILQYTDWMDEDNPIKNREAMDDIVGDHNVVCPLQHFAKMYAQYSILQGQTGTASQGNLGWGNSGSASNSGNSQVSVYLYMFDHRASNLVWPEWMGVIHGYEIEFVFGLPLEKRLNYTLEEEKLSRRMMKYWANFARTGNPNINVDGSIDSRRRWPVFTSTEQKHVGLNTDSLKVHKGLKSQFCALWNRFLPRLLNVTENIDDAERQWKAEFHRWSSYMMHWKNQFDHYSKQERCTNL

The first assay deals with Cholinesterase (Equus caballus) (UniProt P81908). The experiment in a line: Inhibition of horse serum BChE at 500 uM using butyrylthiocholine as substrate by spectrophotometry relative to control. The essentials:
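Ellman method at 25 °C: 100 mM sodium phosphate pH 7.5, 1 mM MgCl2, 0.2 mM DTNB, BSA, 100 µM butyrylthiocholine, 2% methanol. Inhibitor 500 µM final; reaction started with equine serum BChE (10 nM final); initial rates at 412 nm. Rate divided by 2% methanol no-inhibitor control; at least three determinations with independently prepared inhibitor solutions, averaged.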
Regarding `CCCCOP(=O)(OCCCC)Oc1cc(C)c(C)c(C)c1`, the fold change (FC) stood at 0.09.

For the molecule `CCCCOP(=O)(OCCCC)Oc1ccc(C)c(C)c1`, the fold change (FC) is 0.04.

For `CCCCOP(=O)(OCCCC)Oc1cccc(C)c1`, the fold change (FC) is 0.15.

With `CCCCOP(=O)(OCCCC)Oc1ccccc1C`, the fold change (FC) was found to be 0.27.

For `CCCCOP(=O)(OCCCC)Oc1ccc2ccccc2c1`, the fold change (FC) worked out at 0.01.

As to `CCCCOP(=O)(OCCCC)OCc1ccccc1`, the fold change (FC) was 0.01.

Turning to `CCCCOP(=O)(OCCCC)Oc1cccc2ccccc12`, the fold change (FC) was 0.21.

`CCCCOP(=O)(OCCCC)OCc1ccc(C)cc1`: the fold change (FC) came out at 0.04.

Turning to `CCCCOP(=O)(OCCCC)OCCc1ccccc1`, the fold change (FC) amounted to 0.11.

As to `CCCCOP(=O)(OCCCC)Oc1cc(C)cc(C)c1`, the fold change (FC) was found to be 0.01.

In the case of `CCCCOP(=O)(OCCCC)OCc1cccc(C)c1`, the fold change (FC) worked out at 0.12.

For `CCCCOP(=O)(OCCCC)Oc1ccc(C)cc1`, the fold change (FC) was 0.02.

For `CCCCOP(=O)(OCCCC)OCc1ccccc1C`, the fold change (FC) worked out at 0.04.

Another assay has as its target Acetylcholinesterase (Electrophorus electricus) (UniProt O42275). Put plainly: Inhibition of electric eel AChE at 500 uM using acetylthiocholine as substrate by spectrophotometry relative to control. In short, it runs like this:
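Ellman method at 25 °C: 100 mM sodium phosphate pH 7.5, 1 mM MgCl2, 0.2 mM DTNB, BSA, 100 µM acetylthiocholine, 2% methanol. Inhibitor 500 µM final; reaction started with AChE (10 nM final); initial rates monitored at 412 nm. Rate divided by 2% methanol no-inhibitor control; at least three determinations with independently prepared inhibitor solutions, averaged.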
With `CCCCOP(=O)(OCCCC)Oc1cc(C)c(C)c(C)c1`, the fold change (FC) turned out to be 1.09.

For the molecule `CCCCOP(=O)(OCCCC)Oc1ccc(C)c(C)c1`, the fold change (FC) worked out at 1.04.

With `CCCCOP(=O)(OCCCC)Oc1cccc(C)c1`, the fold change (FC) is 0.99.

In the case of `CCCCOP(=O)(OCCCC)Oc1ccccc1C`, the fold change (FC) came out at 0.99.

With `CCCCOP(=O)(OCCCC)Oc1ccc2ccccc2c1`, the fold change (FC) came out at 1.05.

On to `CCCCOP(=O)(OCCCC)OCc1ccccc1`, for which the fold change (FC) is 1.

`CCCCOP(=O)(OCCCC)Oc1cccc2ccccc12`: the fold change (FC) is 1.07.

In the case of `CCCCOP(=O)(OCCCC)OCc1ccc(C)cc1`, the fold change (FC) is 0.87.

Take `CCCCOP(=O)(OCCCC)OCCc1ccccc1`: the fold change (FC) came to 1.02.

With `CCCCOP(=O)(OCCCC)Oc1cc(C)cc(C)c1`, the fold change (FC) stood at 1.

As for `CCCCOP(=O)(OCCCC)OCc1cccc(C)c1`, the fold change (FC) was 0.86.

On to `CCCCOP(=O)(OCCCC)Oc1ccc(C)cc1`, for which the fold change (FC) was 0.89.

`CCCCOP(=O)(OCCCC)OCc1ccccc1C`: the fold change (FC) worked out at 0.98.

For a further assay, the species on record is Bos taurus. The experiment in a line: Inhibition of bovine pancreas alpha-chymotrypsin using N-benzoyl-l-tyrosine ethyl ester as substrate by spectrophotometry relative to control. The essentials:
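Enzyme (fresh 5 units/mL stock in ice-cold 1 mM HCl) added to start; initial rates read continuously at 256 nm, no-enzyme background subtracted. Rate with compound divided by control rate; at least two determinations with independently prepared inhibitor solutions, averaged.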
Take `CCCCOP(=O)(OCCCC)Oc1cc(C)c(C)c(C)c1`: the fold change (FC) turned out to be 0.84.

Turning to `CCCCOP(=O)(OCCCC)Oc1ccc(C)c(C)c1`, the fold change (FC) came to 0.94.

With `CCCCOP(=O)(OCCCC)Oc1cccc(C)c1`, the fold change (FC) was 0.89.

Take `CCCCOP(=O)(OCCCC)Oc1ccccc1C`: the fold change (FC) came out at 0.92.

For `CCCCOP(=O)(OCCCC)Oc1ccc2ccccc2c1`, the fold change (FC) amounted to 0.76.

On to `CCCCOP(=O)(OCCCC)OCc1ccccc1`, for which the fold change (FC) came to 0.97.

Turning to `CCCCOP(=O)(OCCCC)Oc1cccc2ccccc12`, the fold change (FC) was found to be 0.93.

Consider `CCCCOP(=O)(OCCCC)OCc1ccc(C)cc1`, for which the fold change (FC) was 0.92.

Consider `CCCCOP(=O)(OCCCC)OCCc1ccccc1`, for which the fold change (FC) stood at 0.89.

With `CCCCOP(=O)(OCCCC)Oc1cc(C)cc(C)c1`, the fold change (FC) was determined as 0.95.

For the molecule `CCCCOP(=O)(OCCCC)OCc1cccc(C)c1`, the fold change (FC) was found to be 0.94.

Turning to `CCCCOP(=O)(OCCCC)Oc1ccc(C)cc1`, the fold change (FC) came to 0.96.

With `CCCCOP(=O)(OCCCC)OCc1ccccc1C`, the fold change (FC) came out at 0.94.

Another assay deals with Cholinesterase (Equus caballus, UniProt P81908). Put plainly: Inhibition of horse serum BChE using butyrylthiocholine as substrate by spectrophotometry. The essentials: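 Initial rates monitored continuously at 412 nm (ε 14,150 M-1 cm-1), background from no-enzyme reaction. KI from dependence of observed rate constant on inhibitor concentration (typically twelve); at least three determinations averaged.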
Sequence of Cholinesterase (P81908 whole entry): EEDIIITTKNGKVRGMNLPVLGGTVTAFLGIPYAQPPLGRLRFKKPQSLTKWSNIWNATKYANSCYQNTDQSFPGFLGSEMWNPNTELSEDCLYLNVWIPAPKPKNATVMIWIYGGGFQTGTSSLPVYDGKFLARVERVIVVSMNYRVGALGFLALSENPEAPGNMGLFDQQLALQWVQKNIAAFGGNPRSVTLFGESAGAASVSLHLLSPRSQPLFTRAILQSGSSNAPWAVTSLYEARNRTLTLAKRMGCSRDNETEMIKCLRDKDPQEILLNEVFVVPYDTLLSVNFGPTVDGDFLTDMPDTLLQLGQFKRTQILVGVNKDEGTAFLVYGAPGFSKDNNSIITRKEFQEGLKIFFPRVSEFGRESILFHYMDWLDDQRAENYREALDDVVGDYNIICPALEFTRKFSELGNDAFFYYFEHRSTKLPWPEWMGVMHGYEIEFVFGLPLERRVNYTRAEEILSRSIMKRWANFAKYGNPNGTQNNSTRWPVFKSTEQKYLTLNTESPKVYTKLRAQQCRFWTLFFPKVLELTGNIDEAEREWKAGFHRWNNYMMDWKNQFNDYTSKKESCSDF
With `CCCCOP(=O)(OCCCC)Oc1cc(C)c(C)c(C)c1`, the affinity corresponds to a Ki of 11 µM.

Turning to `CCCCOP(=O)(OCCCC)Oc1ccc(C)c(C)c1`, the affinity, expressed as Ki, was 9 µM.

Molecule `CCCCOP(=O)(OCCCC)Oc1cccc(C)c1` returned a Ki of 16 µM. Against the preceding molecule, the Ki is about 1.8-fold higher.

As for `CCCOP(=O)(OCCC)Oc1ccccc1`, the inhibition constant Ki lay in the range of 45 to 80 µM.

For `CCCCOP(=O)(OCCCC)Oc1ccccc1C`, the affinity corresponds to a Ki of 50 µM. This counts as double-digit micromolar.

`CCCCOP(=O)(OCCCC)Oc1ccc2ccccc2c1` showed a Ki of 1.9 µM.

`CCCCOP(=O)(OCCCC)OCc1ccccc1`: affinity was put at a Ki of 2 µM.

Take `CCOP(=O)(OCC)Oc1cc(C)cc(C)c1`: the Ki is 583 µM. This Ki lies about 290-fold higher than the previous one.

On to `CCCCOP(=O)(OCCCC)Oc1cccc2ccccc12`, for which the affinity corresponds to a Ki of 22 µM.

In the case of `CCCCCOP(=O)(OCCCCC)Oc1ccccc1`, the affinity, expressed as Ki, was 6 µM.

In turn, `CCCCOP(=O)(OCCCC)OCc1ccc(C)cc1` returned a Ki of 14 µM.

In turn, `CCCCOP(=O)(OCCCC)OCCc1ccccc1` gave a Ki of 53 µM.

For `CCOP(=O)(OCC)Oc1ccccc1` [PHOSPHORIC ACID DIETHYL ESTER PHENYL ESTER], the affinity corresponds to a Ki of 1590 µM.

For the molecule `CCCCOP(=O)(OCCCC)Oc1ccccc1`, the Ki lay in the range of 45 to 80 µM.

Regarding `CCCCOP(=O)(OCCCC)Oc1cc(C)cc(C)c1`, the affinity, expressed as Ki, was 1 µM.

`CCCCOP(=O)(OCCCC)OCc1cccc(C)c1`: the affinity corresponds to a Ki of 24 µM. This Ki lies about 24-fold higher than the previous one.

Molecule `CCCCOP(=O)(OCCCC)Oc1ccc(C)cc1` showed an inhibition constant (Ki) of 8 µM.

`CCCCOP(=O)(OCCCC)OCc1ccccc1C`: the affinity corresponds to a Ki of 72 µM.

Take `CCOP(=O)(OCC)Oc1ccc2ccccc2c1`: the affinity corresponds to a Ki of 147 µM.

The next assay deals with Cholinesterase (Equus caballus) (UniProt P81908). The experiment in a line: Reversible inhibition of horse serum BChE at Ki using 25 mM of butyrylthiocholine as substrate preincubated for 1 min followed by substrate addition by spectrophotometry relative to control.
Sequence of Cholinesterase (Equus caballus) (P81908 whole entry): as above
Turning to `CCCCOP(=O)(OCCCC)Oc1cc(C)c(C)c(C)c1`, the fold change (FC) came out at 0.88.

`CCCCOP(=O)(OCCCC)Oc1ccc(C)c(C)c1`: the fold change (FC) amounted to 0.93.

For `CCCCOP(=O)(OCCCC)Oc1cccc(C)c1`, the fold change (FC) is 0.94.

In the case of `CCCCOP(=O)(OCCCC)Oc1ccccc1C`, the fold change (FC) was found to be 0.91.

For the molecule `CCCCOP(=O)(OCCCC)Oc1ccc2ccccc2c1`, the fold change (FC) came to 0.8.

For `CCCCOP(=O)(OCCCC)OCc1ccccc1`, the fold change (FC) stood at 0.92.

In the case of `CCCCOP(=O)(OCCCC)Oc1cccc2ccccc12`, the fold change (FC) is 0.71.

Regarding `CCCCOP(=O)(OCCCC)OCc1ccc(C)cc1`, the fold change (FC) was determined as 0.92.

For the molecule `CCCCOP(=O)(OCCCC)OCCc1ccccc1`, the fold change (FC) worked out at 0.97.

As to `CCCCOP(=O)(OCCCC)Oc1cc(C)cc(C)c1`, the fold change (FC) is 0.83.

Regarding `CCCCOP(=O)(OCCCC)OCc1cccc(C)c1`, the fold change (FC) came out at 0.95.

For `CCCCOP(=O)(OCCCC)Oc1ccc(C)cc1`, the fold change (FC) was found to be 0.94.

In the case of `CCCCOP(=O)(OCCCC)OCc1ccccc1C`, the fold change (FC) was 0.95.
